Source: PubChem
Hits are enriched below; roughly 2% of the tested compounds scored in any of these assays.
CaV13 FRET inh = Primary screen for inhibitors of IQ motif and Ca2+-dependent inactivation inhibitor domain binding in CACNA1D, Förster resonance energy transfer in living cells, …. HEK cells, CFP/YFP FRET ICDI-IQ, plate reader, 10 min; percent FRET-ratio fall versus neutral wells. inhibition, % at 12.3 µM. hit rate 0.098% among 340,000;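 active = mean replicate inhibition of at least 30% and at least 1% of replicates passing that level; inconclusive = only one of the two criteria is met; inactive = neither criterion is met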;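 also: 0% = median of the neutral control wells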
LGR2 inh = inhibitors of bursicon-induced Drosophila LGR2 receptor cAMP signaling; hit rate 0.35% among 380,000; HEK293 LGR2, CRE-luciferase, bursicon-stimulated, 4 h; inhibition, % at 9.99 µM; AID 720647;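 active = drop in luminescence signal, shown as inhibition above about 50% in the replicate tests, limit read from the data, passing the limit was not always enough; inconclusive = probably only some replicates passing the limit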;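 also: agonist challenge used bursicon conditioned medium at about half maximal strength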
Xi reactivation = activators of X-chromosome reactivation in mouse fibroblasts. activation, % at 7.58 µM. hit rate 0.055% among 360,000. XiGFP mouse fibroblasts, % GFP-positive cells imaging, 3 d; cells co-treated with 5-aza-dC sensitizer; scaled so ellipticine positive control = 100%;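 active = mean normalized replicate activation at least 10% and every replicate at or above 10%; inconclusive = only one of the two criteria met; inactive = mean below 10% and not all replicates reach 10%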;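 also: 0% = median of on-plate neutral control wells and 100% = ellipticine 6 µM median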
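Schedule: 3 d treatment, 15 min room-temperature fixation; system: 68-5-11 XiGFP fibroblast line; buffer or medium: DMEM plus 5-aza-dC sensitizer; control set: ellipticine 6 µM positive control; compound: one concentration, pinned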
TWEAK-Fn14 inh = TWEAK-Fn14 signaling inhibition; TWEAK-stimulated Fn14 reporter cells, luciferase luminescence, 8 h; inhibition, % at 10 µM; hit rate 2% among 360,000; AID 1159606; in the data active = inhibition above about 50%
TROY signal inh = inhibitors of TROY-dependent NF-kB signaling; hit rate 0.98% among 360,000; AID 1347056; inhibition, % at 10 µM; Q293 LMP1-TROYcd NF-kB luciferase reporter, 4 h;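 active = compounds whose plate-normalised and pattern-corrected inhibition of the luciferase reporter signal at the single screening dose is 50% or more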
The depositor's hits bear a star; ? = inconclusive; nt = no result shown.

SMILES | CaV13 FRET inh | LGR2 inh | Xi reactivation | TWEAK-Fn14 inh | TROY signal inh
O=C(CCN1C(=O)/C(=C/c2cccs2)SC1=S)Nc1cccc(O)c1 | -4 | -8 | 0 | 6 | 54*
COc1cc(/C=C2/SC(=Nc3ccc(O)cc3)NC2=O)ccc1O | -4 | -20 | 0 | 60* | 40
CC(C)[C@@H]1COCc2cn(nn2)CC[C@H](Cc2ccc(-c3ccccc3)cc2)C(=O)N1 | nt | nt | 0 | nt | nt
CC(=O)c1ccc(NC(=O)Nc2ccncc2)cc1 | -4 | -12 | 0 | 58* | 5
O=c1/c(=C/c2ccc(O)c([N+](=O)[O-])c2)sc2nc3ccccc3n12 | -4 | 2 | 0 | 43 | -9
O=C(C[C@@H]1CC[C@H](NS(=O)(=O)c2ccccc2F)[C@H](CO)O1)NCCCN1CCOCC1 | nt | -14 | 0 | nt | nt
C[C@H]1CN([C@@H](C)CO)C(=O)c2cc(C#Cc3cccnc3)cnc2O[C@H]1CN(C)Cc1ccncc1 | nt | 4 | 0 | nt | nt
Cc1ccc(S(=O)(=O)Nc2ccc3c(c2)C(=O)N([C@@H](C)CO)C[C@@H](C)[C@H](CN(C)C(=O)Nc2ccc(F)cc2)OCCCC[C@@H](C)O3)cc1 | nt | 4 | 0 | nt | nt
CO[C@H]1CN(C)C(=O)c2cc(NS(=O)(=O)c3cccc(F)c3)ccc2OC[C@H](C)NC[C@@H]1C | nt | -5 | 1 | nt | nt
CN(C)c1ccc(CC(=O)N2CCCC(c3cc(C(=O)Nc4ccccc4)no3)C2)cc1 (configuration not stated) | -6 | 11 | 0 | 71* | 76*
COc1ccc(S(=O)(=O)Nc2ccc3c(c2)C(=O)N([C@@H](C)CO)C[C@H](C)[C@H](CN(C)C(=O)NC(C)C)O3)cc1 | nt | 1 | 0 | nt | nt
Cn1nnnc1Sc1ncnc2scc(-c3cccc(Br)c3)c12 | -5 | 4 | 0 | 99* | 67*
C[C@@H]1CN([C@H](C)CO)S(=O)(=O)c2ccc(-c3ccccc3)cc2O[C@@H]1CN(C)C(=O)C1CCCCC1 | nt | 14 | -1 | nt | nt
Cc1cc(C)n(C(=O)/C(C#N)=N/Nc2cc(Cl)cc(Cl)c2)n1 | nt | nt | nt | 51* | 68*
O=C(N/N=C/c1ccccc1Cl)c1n[nH]c2c1CCCC2 | -19 | 71* | 0 | 97* | 74*
CN1[C@@H]2Cn3c(ccc(C4=CCCC4)c3=O)[C@H]1[C@@H](C(=O)N1CCOCC1)[C@@H]2CO | nt | -4 | 0 | nt | nt
CCCNC(=O)[C@@H]1[C@@H](CO)[C@@H]2Cn3c(ccc(C4=CCCC4)c3=O)[C@H]1N2CCC(F)(F)F | nt | 9 | 0 | nt | nt
Fc1ccc(Cn2c(-c3cscn3)nc3ccccc32)c(Cl)c1 | -5 | nt | nt | -24 | 5
COc1cccc(Nc2nc(N)c([N+](=O)[O-])c(NCc3ccccc3)n2)c1 | -5 | -8 | 0 | 51* | -5
Cc1ccc(Nc2nc(N)c3ccccc3n2)cc1C | -1 | 81* | 0 | 68* | 26
Cc1cc(NCCCn2ccnc2)n2ncc(-c3ccc(Cl)cc3)c2n1 | -7 | nt | nt | 68* | 70*
O=C(NC1CC2CCCC(C1)N2C(=O)Nc1ccc(Cl)c(C(F)(F)F)c1)C1CC1 (configuration not stated) | -4 | nt | nt | 2 | -6
CCCC#Cc1cnc2c(c1)C(=O)N([C@@H](C)CO)C[C@@H](C)[C@@H](CN(C)C(=O)C1CCC1)O2 | nt | 6 | 1 | nt | nt
CC(NC(=S)N1CCN(c2ccccc2)CC1)c1ccccc1 (configuration not stated) | -5 | ? | 0 | 65* | 8
CCOc1ccc(C(=O)CCc2nc3ccccc3s2)cc1 | -6 | nt | nt | 46 | 54*
SMILES | CaV13 FRET inh | LGR2 inh | Xi reactivation | TWEAK-Fn14 inh | TROY signal inh
O=C(O)c1cccc(NC(=S)N/N=C/c2ccccc2OCc2ccc(Br)cc2)c1 | -2 | -30 | 0 | -10 | -19
CC(=O)c1c(OCC(=O)O)ccc2c(C)cc(=O)oc12 | -4 | -13 | nt | 6 | -9
CC(C)OP(=O)(Nc1cccc2ccccc12)OC(C)C | -9 | 7 | 0 | 10 | 6
O=c1c(-c2ccccc2)c(-c2ccccc2)oc2cc(O)cc(O)c12 | -2 | 22 | 0 | 7 | 32
COC(=O)[C@]1(C)N[C@H](CN(C)S(=O)(=O)c2ccc(C(F)(F)F)cc2)[C@@H]2C(=O)N(C)C(=O)[C@@H]21 | -3 | -2 | 0 | -11 | -25
Cc1nc(NCCc2ccccc2)c2oc3ccccc3c2n1 | -6 | nt | nt | 52* | 30
O=C(C[C@H]1C=C[C@@H](NC(=O)c2cccnc2)[C@H](CO)O1)NCc1ccncn1 | nt | 4 | 1 | nt | nt
C=CCn1c(N)c(C(=O)OC(C)CC)c2nc3ccccc3nc21 (configuration not stated) | nt | nt | nt | 25 | 38
Cc1ccc2c(c1)CCCN2S(=O)(=O)c1cccc(C(=O)Nc2ccccc2C(=O)O)c1 | nt | 34 | 0 | 10 | 55*
